Measured values published in ChEMBL document CHEMBL1828507, “Novel diarylpyridinones, diarylpyridazinones and diarylphthalazinones as potential HIV-1 nonnucleoside reverse transcriptase inhibitors (NNRTIs)” (Bioorg Med Chem, 2011).

Experiments:
[1] = test system: Human immunodeficiency virus 1; test: Antiviral activity against wild type HIV1 BaL in human TZM-b1 cells after 48 hrs by luciferase assay; type: functional, organism-based; details: Human immunodeficiency virus 1, BaL, TZM-b1, 48 h
Method in brief: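 Infected with 200 TCID₅₀ HIV-1 BaL, then 48 h culture and luciferase readout. Inhibition relative to untreated controls; EC50 by nonlinear regression. Triplicate wells, at least two independent experiments.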

[2] = test system: Human immunodeficiency virus 1; test: Antiviral activity against HIV1 VI829 expressing reverse transcriptase Y181C mutant infected in human TZM-bl cells after 48 hrs by luciferase assay; type: functional, organism-based; details: Human immunodeficiency virus 1, VI829, TZM-bl
[3] = test system: Human immunodeficiency virus 1; test: Ratio of EC50 for HIV1 VI829 expressing reverse transcriptase Y181C mutant infected in human TZM-b1 cells to EC50 for wild type HIV1 VI829 in human TZM-b1 cells; type: functional
[4] = test system: Human immunodeficiency virus 1; test: Antiviral activity against HIV1 BaL expressing reverse transcriptase V106A mutant infected in human TZM-bl cells after 48 hrs by luciferase assay; type: functional, organism-based; details: Human immunodeficiency virus 1, BaL
[5] = test system: Human immunodeficiency virus 1; test: Antiviral activity against wild type HIV1 VI829 infected in human TZM-b1 cells after 48 hrs by luciferase assay; type: functional, organism-based; details: Human immunodeficiency virus 1, VI829, TZM-b1, 48 h
[6] = test system: Human immunodeficiency virus 1; test: Ratio of EC50 for HIV1 BaL expressing reverse transcriptase V106A mutant infected in human TZM-bl cells to EC50 for wild type HIV1 BaL in human TZM-bl cells; type: functional
[7] = Selectivity index, ratio of CC50 for human TZM-bl cells to EC50 for wild type HIV1 BaL; type: toxicity, cell-based; details: read-out: Ratio CC50/EC50
Method in brief: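 SI taken as CC50/EC50. CC50 from a 48 h WST-1 viability assay (A450) in TZM-bl cells. EC50 from a 48 h luciferase readout in TZM-bl cells infected with 200 TCID₅₀ HIV-1 BaL after a 30 min compound pre-incubation with DEAE dextran. Both values by nonlinear regression.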

[8] = Cytotoxicity against human TZM-b1 cells infected with wild type HIV1 BaL after 48 hrs using formazan dye by WST1 assay; type: cell-based; details: TZM-bl cells infected with wild type HIV1 BaL
Method in brief: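 WST-1 reagent added, and absorbance at 450 nm read after 90 min. Viability relative to untreated controls; CC50 by nonlinear regression. Three replicate wells, at least two independent experiments.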

[9] = biological target: Human immunodeficiency virus type 1 reverse transcriptase (Human immunodeficiency virus 1, UniProt Q72547); test: Inhibition of wild type HIV1 reverse transcriptase
[10] = test system: Human immunodeficiency virus 1; test: Ratio of TMC120 EC50 to compound EC50 for wild type HIV1 BaL infected in human TZM-b1 cells; type: functional

SMILES | EC50 [1] [µM] | selectivity ratio [7] | CC50 at 48 h [8] [µM] | also measured
O=c1ccc(Nc2ccccc2)cn1Nc1ccccc1 | > 10 |  |  | 
Cc1cc(Br)cc(C)c1Oc1ccc(=O)n(Nc2ccc(C#N)cc2)n1 | 0.64 | > 193 | > 100 | EC50 [2]: > 10 µM; Ratio EC50 [3]: >29; EC50 [4]: 2.97 µM; EC50 [5]: 0.34 µM; Ratio EC50 [6]: 5
Cc1cc(C)c(Oc2ccc(=O)n(Nc3ccc(C#N)cc3)n2)c(C)c1 | 0.69 | 29 | 19.9 | EC50 [2]: > 10 µM; Ratio EC50 [3]: >64; EC50 [4]: 1.12 µM; IC50 [9]: 100 µM; EC50 [5]: 0.16 µM; Ratio EC50 [6]: 2
Cc1cc(C)c(Nc2ccc(=O)n(Nc3ccc(C(F)(F)F)cc3)c2)c(C)c1 | > 10 |  |  | 
Cc1cc(C)c(Oc2ccc(=O)n(Nc3ccc(C(F)(F)F)cc3)n2)c(C)c1 | 10 | 2.1 | 21.2 | 
Cc1cc(C)c(Oc2ccc(=O)n(Nc3ccc(F)cc3)n2)c(C)c1 | 9.64 | 2.4 | 23.5 | 
Cc1cc(C)c(Nc2ccc(=O)n(Nc3ccc(C#N)cc3)n2)c(C)c1 | 1.37 | > 69 | > 100 | IC50 [9]: 547 µM; Ratio EC50 [10]: 700
N#Cc1ccc(Nn2cc(Nc3ccccc3)ccc2=O)cc1 | > 10 |  |  | 
Cc1cc(C)c(Nc2ccc(=O)n(Nc3ccc(C#N)cc3)c2)c(C)c1 | > 10 |  |  | IC50 [9]: 760 µM
Cc1cc(C)c(Nc2ccc(=O)n(Nc3cccc(C#N)c3)c2)c(C)c1 | > 10 |  |  | 
Cc1cc(C)c(Oc2ccc(=O)n(Nc3cccc(C#N)c3)n2)c(C)c1 | > 10 |  |  | 
Cc1cc(Cl)cc(C)c1Oc1ccc(=O)n(Nc2cccc(C#N)c2)n1 | > 5 |  |  | 
Cc1cc(Cl)cc(C)c1Oc1nn(Nc2ccc(C#N)cc2)c(=O)c2ccccc12 | 3.6 | 14.2 | 51.2 | 
Cc1cccc(C)c1Oc1ccc(=O)n(Nc2cccc(C#N)c2)n1 | > 10 |  |  | 
Cc1cc(C)c(Nc2ccc(=O)n(Nc3ccc(C(F)(F)F)cc3)n2)c(C)c1 | > 10 |  |  | 
Cc1cc(C#N)cc(C)c1Oc1ccc(=O)n(Nc2ccc(C#N)cc2)n1 | 1.75 | 14 | 24.7 | 
Cc1cc(C#N)cc(C)c1Oc1ccc(=O)n(Nc2cccc(C#N)c2)n1 | > 10 |  |  | 
Cc1cccc(C)c1Oc1ccc(=O)n(Nc2ccccc2)n1 | > 10 |  |  | 
Cc1cc(C)c(Nc2ccc(=O)n(Nc3cccc(C#N)c3)n2)c(C)c1 | > 10 | < 1 | 5.04 | 
Cc1cccc(C)c1Oc1ccc(=O)n(Nc2ccc(C#N)cc2)n1 | 7.63 | > 13 | > 100 | 
Cc1cccc(C)c1Oc1ccc(=O)n(Nc2ccc(F)cc2)n1 | > 10 |  |  | 
N#Cc1ccc(Nc2ccc(=O)n(Nc3ccc(C#N)cc3)c2)cc1 | > 10 |  |  | 
Cc1cc(Cl)cc(C)c1Oc1ccc(=O)n(Nc2ccc(C#N)cc2)n1 | 0.6 | 23 | 14.1 | EC50 [2]: > 10 µM; Ratio EC50 [3]: >20; EC50 [4]: 4.55 µM; EC50 [5]: 0.5 µM; Ratio EC50 [6]: 8
Cc1cc(C)c(Nc2ccnc(Nc3ccc(C#N)cc3)n2)c(C)c1 [DAPIVIRINE] | 0.002 | 1440 | 2.88 | EC50 [2]: 0.0108 µM; Ratio EC50 [3]: 5.4; EC50 [4]: 0.0025 µM; IC50 [9]: 2.5 µM; EC50 [5]: 0.002 µM; Ratio EC50 [6]: 1.3
Cc1cc(C)c(Oc2nn(Nc3ccc(C#N)cc3)c(=O)c3ccccc23)c(C)c1 | 1.39 | 43.3 | 60.4 | IC50 [9]: 928 µM
Cc1cc(C)c(Oc2ccc(=O)n(Nc3ccc(Cl)cc3)n2)c(C)c1 | 3.95 | 5.6 | 22.3 | 
Cc1cc(C)c(Nc2ccc(=O)n(Nc3ccccc3)c2)c(C)c1 | > 10 |  |  | 
Cc1cc(Br)cc(C)c1Oc1ccc(=O)n(Nc2ccc(Cl)cc2)n1 | 3.19 | 20 | 63.5 | 
Cc1cc(Cl)cc(C)c1Oc1nn(Nc2ccc(Cl)cc2)c(=O)c2ccccc12 | 10 |  |  | 
